This passage reports IC50 results from ChEMBL document CHEMBL4049390, “Combination of amino acid/dipeptide with ligustrazine-betulinic acid as antitumor agents” (Eur J Med Chem, 2017).

Each structure is given as a SMILES string. Some results are limits rather than exact numbers.

A word on the IC50: it is the midpoint of a concentration-inhibition curve. Low readings indicate inhibition by little substance, high ones a need for much substance.

Assay [1] concerns HepG2. As to the kind of experiment: Antiproliferative activity against human HepG2 cells after 72 hrs by MTT assay. Format: functional, cell-based. Conditions: HepG2, 72 h. In short, it runs like this:
(§1)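 MTT assay. Log-phase cells were seeded at 3×10^3 cells/well and left overnight, then exposed to serial dilutions of compound (DMSO solutions) for 72 h in RPMI 1640 with 10% heat-inactivated FBS at 37 °C, 5% CO2. MTT (5 mg/mL, 20 µL) was added for 4 h at 37 °C and the formazan dissolved in DMSO. A490 was read. % inhibition = (1 − sample OD/control OD)×100; IC50 is the 50% growth-inhibition concentration. Triplicates, n = 3 independent experiments.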
(In general: Tetrazolium assays rely on reduction of a dye to a coloured formazan, in cell work by metabolically active cells.)

Assay [2] relates to HT-29. As to the kind of experiment: Antiproliferative activity against human HT-29 cells after 72 hrs by MTT assay. Format: functional, cell-based. As to conditions: HT-29, 72 h. Summed up:
as §1

Assay [3] relates to HeLa. In words: Antiproliferative activity against human HeLa cells after 72 hrs by MTT assay. Format: functional, cell-based. Summed up:
as §1

Assay [4] deals with BGC-823. In words: Antiproliferative activity against human BGC823 cells after 72 hrs by MTT assay. Conditions: BGC-823, 72 h. It counts as functional, cell-based. In short, it runs like this:
as §1

Assay [5] relates to A549. As to the kind of experiment: Antiproliferative activity against human A549 cells after 72 hrs by MTT assay. Format: functional, cell-based. Conditions: A549, 72 h. Summed up: as §1
Assay [6] has as its system MDCK. In words: Antiproliferative activity against MDCK cells after 72 hrs by MTT assay. As to conditions: Canis lupus familiaris. Format: cell-based. Summed up: as §1

With `C=C(C)[C@@H]1CC[C@]2(C(=O)OCc3nc(C)c(C)nc3C)CC[C@]3(C)[C@H](CC[C@@H]4[C@@]5(C)CC[C@H](OC(=O)CNC(=O)CN)C(C)(C)[C@@H]5CC[C@]43C)[C@@H]12`, the IC50 came out at 4 µM in assay [1]; 3.19 µM in assay [2]; 2.4 µM in assay [3]; 2.88 µM in assay [4]; 1.95 µM in assay [5]; 7.45 µM in assay [6].
In the case of `C=C(C)[C@@H]1CC[C@]2(C(=O)OCc3nc(C)c(C)nc3C)CC[C@]3(C)[C@H](CC[C@@H]4[C@@]5(C)CC[C@H](OC(=O)[C@@H](N)C(C)C)C(C)(C)[C@@H]5CC[C@]43C)[C@@H]12`, the 50% inhibitory concentration (IC50) is 5.91 µM in assay [1]; greater than 20 µM in assay [2]; 8.63 µM in assay [3]; 7.14 µM in assay [4]; 6.9 µM in assay [5]; greater than 40 µM in assay [6].
As to `C=C(C)[C@@H]1CC[C@]2(C(=O)OCc3nc(C)c(C)nc3C)CC[C@]3(C)[C@H](CC[C@@H]4[C@@]5(C)CC[C@H](OC(=O)[C@@H](N)CC(C)C)C(C)(C)[C@@H]5CC[C@]43C)[C@@H]12`, the IC50 in assay [1] is greater than 40 µM; in assay [2], greater than 20 µM; in assay [3], greater than 20 µM; in assay [4] it was greater than 20 µM; in assay [5], greater than 20 µM; in assay [6] it was greater than 40 µM.
Turning to `C=C(C)[C@@H]1CC[C@]2(C(=O)OCc3nc(C)c(C)nc3C)CC[C@]3(C)[C@H](CC[C@@H]4[C@@]5(C)CC[C@H](OC(=O)CNC(=O)[C@@H]6CCCN6)C(C)(C)[C@@H]5CC[C@]43C)[C@@H]12`, the half-inhibitory concentration (IC50) was 3.48 µM in assay [1]; 4.11 µM in assay [2]; 2.2 µM in assay [3]; 0.84 µM in assay [4]; 2.98 µM in assay [5]; 6.63 µM in assay [6].
Regarding `C=C(C)[C@@H]1CC[C@]2(C(=O)OCc3nc(C)c(C)nc3C)CC[C@]3(C)[C@H](CC[C@@H]4[C@@]5(C)CC[C@H](OC(=O)[C@@H]6CCC(=O)N6)C(C)(C)[C@@H]5CC[C@]43C)[C@@H]12`, the IC50 in assay [1] worked out at 5.86 µM; in assay [2], 3.78 µM; in assay [3] it was 6.59 µM; in assay [4] it was 4.7 µM; in assay [5], 4.11 µM; in assay [6], 9.24 µM.
With `C=C(C)[C@@H]1CC[C@]2(C(=O)OCc3nc(C)c(C)nc3C)CC[C@]3(C)[C@H](CC[C@@H]4[C@@]5(C)CC[C@H](OC(=O)CN(C)C(=O)CNC)C(C)(C)[C@@H]5CC[C@]43C)[C@@H]12`, the IC50 in assay [1] was 3.94 µM; in assay [2], 8.32 µM; in assay [3], 5.08 µM; in assay [4] it was 4.1 µM; in assay [5] it was 4.83 µM; in assay [6], 10.9 µM.
`C=C(C)[C@@H]1CC[C@]2(C(=O)OCc3nc(C)c(C)nc3C)CC[C@]3(C)[C@H](CC[C@@H]4[C@@]5(C)CC[C@H](OC(=O)[C@@H](N)[C@@H](C)CC)C(C)(C)[C@@H]5CC[C@]43C)[C@@H]12`: the IC50 in assay [1] is 12.7 µM; in assay [2] it was 15.9 µM; in assay [3], greater than 20 µM; in assay [4], greater than 20 µM; in assay [5], 14.5 µM; in assay [6], greater than 40 µM.
`C=C(C)[C@@H]1CC[C@]2(C(=O)OCc3nc(C)c(C)nc3C)CC[C@]3(C)[C@H](CC[C@@H]4[C@@]5(C)CC[C@H](OC(=O)[C@@H](N)Cc6ccccc6)C(C)(C)[C@@H]5CC[C@]43C)[C@@H]12`: the IC50 in assay [1] was greater than 40 µM; in assay [2], greater than 20 µM; in assay [3] it was greater than 40 µM; in assay [4], greater than 20 µM; in assay [5], greater than 40 µM; in assay [6], greater than 40 µM.
For `C=C(C)[C@@H]1CC[C@]2(C(=O)OCc3nc(C)c(C)nc3C)CC[C@]3(C)[C@H](CC[C@@H]4[C@@]5(C)CC[C@H](OC(=O)[C@@H](N)[C@@H](C)O)C(C)(C)[C@@H]5CC[C@]43C)[C@@H]12`, the IC50 in assay [1] was 3.64 µM; in assay [2] it was 6.66 µM; in assay [3], 8.39 µM; in assay [4], 7.05 µM; in assay [5], 4.18 µM; in assay [6] it was greater than 40 µM.
Regarding `C=C(C)[C@@H]1CC[C@]2(C(=O)OCc3nc(C)c(C)nc3C)CC[C@]3(C)[C@H](CC[C@@H]4[C@@]5(C)CC[C@H](OC(=O)[C@@H](N)Cc6c[nH]c7ccccc67)C(C)(C)[C@@H]5CC[C@]43C)[C@@H]12`, the 50% inhibitory concentration (IC50) is greater than 40 µM in assay [1]; 7.41 µM in assay [2]; greater than 20 µM in assay [3]; greater than 20 µM in assay [4]; greater than 20 µM in assay [5]; greater than 40 µM in assay [6].
Consider `C=C(C)[C@@H]1CC[C@]2(C(=O)OCc3nc(C)c(C)nc3C)CC[C@]3(C)[C@H](CC[C@@H]4[C@@]5(C)CC[C@H](OC(=O)[C@@H]6CCCN6)C(C)(C)[C@@H]5CC[C@]43C)[C@@H]12`, for which the half-maximal inhibitory concentration (IC50) in assay [1] turned out to be 4.54 µM; in assay [2], 2.73 µM; in assay [3] it was 6.33 µM; in assay [4], 3.47 µM; in assay [5] it was 3.36 µM; in assay [6], 10.2 µM.
Take `C=C(C)[C@@H]1CC[C@]2(C(=O)OCc3nc(C)c(C)nc3C)CC[C@]3(C)[C@H](CC[C@@H]4[C@@]5(C)CC[C@H](OC(=O)[C@H](N)CC(=O)O)C(C)(C)[C@@H]5CC[C@]43C)[C@@H]12`: the 50% inhibitory concentration (IC50) in assay [1] was greater than 20 µM; in assay [2], greater than 20 µM; in assay [3] it was greater than 20 µM; in assay [4] it was greater than 20 µM; in assay [5] it was greater than 20 µM; in assay [6], greater than 40 µM.
With `C=C(C)[C@@H]1CC[C@]2(C(=O)OCc3nc(C)c(C)nc3C)CC[C@]3(C)[C@H](CC[C@@H]4[C@@]5(C)CC[C@H](OC(=O)[C@H](C)NC(=O)[C@H](C)N)C(C)(C)[C@@H]5CC[C@]43C)[C@@H]12`, the half-maximal inhibitory concentration (IC50) is 1.93 µM in assay [1]; 4.18 µM in assay [2]; 4.49 µM in assay [3]; 2.51 µM in assay [4]; 2.54 µM in assay [5]; 10.2 µM in assay [6].
Take `C=C(C)[C@@H]1CC[C@]2(C(=O)OCc3nc(C)c(C)nc3C)CC[C@]3(C)[C@H](CC[C@@H]4[C@@]5(C)CC[C@H](O)C(C)(C)[C@@H]5CC[C@]43C)[C@@H]12`: the half-maximal inhibitory concentration (IC50) in assay [1] is 5.7 µM; in assay [2] it was 7.41 µM; in assay [3], 8 µM; in assay [4] it was 6.87 µM; in assay [5] it was 3.56 µM; in assay [6], 18.2 µM.
As for `C=C(C)[C@@H]1CC[C@]2(C(=O)OCc3nc(C)c(C)nc3C)CC[C@]3(C)[C@H](CC[C@@H]4[C@@]5(C)CC[C@H](OC(=O)CN(C)C(=O)[C@H](C)N)C(C)(C)[C@@H]5CC[C@]43C)[C@@H]12`, the half-maximal inhibitory concentration (IC50) is 4.27 µM in assay [1]; 3.86 µM in assay [2]; 4.55 µM in assay [3]; 4.38 µM in assay [4]; 5.18 µM in assay [5]; 14.6 µM in assay [6].
With `C=C(C)[C@@H]1CC[C@]2(C(=O)OCc3nc(C)c(C)nc3C)CC[C@]3(C)[C@H](CC[C@@H]4[C@@]5(C)CC[C@H](OC(=O)CN)C(C)(C)[C@@H]5CC[C@]43C)[C@@H]12`, the 50% inhibitory concentration (IC50) in assay [1] was 6.77 µM; in assay [2], 3.97 µM; in assay [3] it was 4.24 µM; in assay [4], 3.87 µM; in assay [5], 3.62 µM; in assay [6] it was 5.82 µM.
Take `C=C(C)[C@@H]1CC[C@]2(C(=O)OCc3nc(C)c(C)nc3C)CC[C@]3(C)[C@H](CC[C@@H]4[C@@]5(C)CC[C@H](OC(=O)CN(C)C(=O)CN)C(C)(C)[C@@H]5CC[C@]43C)[C@@H]12`: the IC50 came to 4.94 µM in assay [1]; 3.31 µM in assay [2]; 2.62 µM in assay [3]; 3.43 µM in assay [4]; 2.96 µM in assay [5]; 8.08 µM in assay [6].
On to `C=C(C)[C@@H]1CC[C@]2(C(=O)OCc3nc(C)c(C)nc3C)CC[C@]3(C)[C@H](CC[C@@H]4[C@@]5(C)CC[C@H](OC(=O)CNC(=O)CNC)C(C)(C)[C@@H]5CC[C@]43C)[C@@H]12`, for which the IC50 was determined as 5.27 µM in assay [1]; 3.37 µM in assay [2]; 7.38 µM in assay [3]; 2.07 µM in assay [4]; 3.02 µM in assay [5]; 20.6 µM in assay [6].
As for `C=C(C)[C@@H]1CC[C@]2(C(=O)OCc3nc(C)c(C)nc3C)CC[C@]3(C)[C@H](CC[C@@H]4[C@@]5(C)CC[C@H](OC(=O)[C@@H](N)CO)C(C)(C)[C@@H]5CC[C@]43C)[C@@H]12`, the half-maximal inhibitory concentration (IC50) in assay [1] was found to be 4.03 µM; in assay [2], 4.35 µM; in assay [3], 2.74 µM; in assay [4], 6.21 µM; in assay [5] it was 4.39 µM; in assay [6] it was 8.56 µM.
`C=C(C)[C@@H]1CC[C@]2(C(=O)OCc3nc(C)c(C)nc3C)CC[C@]3(C)[C@H](CC[C@@H]4[C@@]5(C)CC[C@H](OC(=O)CNC)C(C)(C)[C@@H]5CC[C@]43C)[C@@H]12`: the half-inhibitory concentration (IC50) in assay [1] is 4.5 µM; in assay [2] it was 1.1 µM; in assay [3], 3.96 µM; in assay [4] it was 3.97 µM; in assay [5], 3.05 µM; in assay [6], 9.08 µM.
